Measured values from different studies.
Protocols differ between the studies behind these lines.
Cell line: MRC5
Effect on: cell growth or viability

SMILES | assay | setting | measurement | value
CC(C)(C)OC(=O)N1CCN(c2cc(-c3cnc4[nH]cc(C(=O)c5ccc(F)cc5)c4c3)ccn2)CC1 | MTT | 10 µM, 48 h | viability | 78.9%
O=c1c2ccccc2[se]n1-c1ccccc1 | MTT | 72 h | IC50 | 94 µM
CCOC(=O)CCn1cc(C(=O)c2ccc(F)cc2)c2cc(-c3ccc(N4CCN(C(=O)OC(C)(C)C)CC4)nc3)cnc21 | MTT | 10 µM, 48 h | viability | 92.1%
Nc1cc(Br)c(Br)cc1N |  | 72 h | IC50 | 200 µM
CC(C)=CCOc1c2occc2cc2ccc(=O)oc12 | MTT | 72 h | IC50 | > 100 µM
Nc1cc(Cl)c(Cl)cc1N |  | 72 h | IC50 | > 250 µM
COc1c2c(cc3c1OCO3)[C@]13C=C[C@H](OC)C[C@@H]1[N@](C2)C[C@H]3OC(=O)c1ccoc1 | WST-1 |  | IC50 | > 10 µM
CS(=O)(=O)N1CCN(c2ccc(-c3cnc4[nH]cc(C(=O)c5ccc(F)cc5)c4c3)cn2)CC1 | MTT | 10 µM, 48 h | viability | 79.1%
C=CCc1cc(OC)c2c(c1)OCO2 | SRB |  | IC50 | 420 µM
N.N.[Cl][Pt][Cl] | SRB |  | EC50 | 5.8 µM
CC1=CC(=O)c2c(O)cccc2C1=O | SRB |  | IC50 | 5.15 µM
CC(C)(C)OC(=O)N1CCN(c2ccc(-c3cnc4[nH]cc(C(=O)c5ccc(F)cc5)c4c3)cc2)CC1 | MTT | 10 µM, 48 h | viability | 78.7%
COc1c2c(cc3c1OCO3)[C@]13C=C[C@H](OC)C[C@@H]1[N@](C2)C[C@H]3OC(=O)c1ccc2ccccc2c1 | WST-1 |  | IC50 | > 10 µM
